Results: PMC9303924 (Proceedings of the National Academy of Sciences of the …, 2022)
Entries after “also recorded” stand apart in the source; their conditions may differ. Read-outs that look alike come from different tables or passages of the source.

How the values were obtained:
[1] = system: McpA/TlpA receptor chimeras in SQR9Δ8mcp; experiment: Chemotaxis of McpA receptor chimera strains compared; assay type: cell-based, Bacillus velezensis SQR9; details: strains with chimeras McpA_distal (M1) and McpA_proximal (M2)
In short: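 Chimeric receptors (McpA or TlpA LBD modules swapped) integrated at amyE of SQR9Δ8mcp; strains grown at 30 °C in low-salt LB. Microfluidic SlipChip run with 13 parallel units as duplicates: channels BSA-coated (10 mg/mL, 5 min); compound, cells and buffer in top, middle and bottom wells; 30 min in the dark. Cells counted by fluorescence microscopy; I30 = Ne/(Ne+Nc); attraction when above 0.6.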

McpA-LBD (A36-L277) [2] = biological target: T1, McpA-LBD (A36-L277) (Bacillus velezensis, UniProt A7Z835); experiment: Surface plasmon resonance; assay type: binding, Bacillus velezensis SQR9; details: SPR, compounds at 200 μM and 2 mM
T1 sequence (A7Z835 36-277): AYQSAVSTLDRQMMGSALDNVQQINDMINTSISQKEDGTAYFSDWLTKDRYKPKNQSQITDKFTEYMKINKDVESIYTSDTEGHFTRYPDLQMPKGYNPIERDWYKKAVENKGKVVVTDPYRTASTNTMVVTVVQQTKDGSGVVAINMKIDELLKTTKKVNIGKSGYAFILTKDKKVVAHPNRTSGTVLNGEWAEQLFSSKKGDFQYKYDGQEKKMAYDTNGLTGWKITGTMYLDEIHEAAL

McpA-LBD [3] = details: cited from earlier work
McpA-LBD [4] = details: cited from earlier work; remark: listed apart in the source
McpA-LBD (A36-L277) [5] = biological target: T1, McpA-LBD (A36-L277); experiment: Biolayer interferometry; assay type: binding, Bacillus velezensis SQR9

McpA-LBD module on which chemotaxis relies [1] | Structure (SMILES) | interaction with McpA-LBD observed (McpA-LBD (A36-L277) [5]; BLI) | also measured
sensed by the membrane-proximal module | O=C(O)CCC(=O)O [Succinic acid] |  | 
sensed by the membrane-proximal module | N[C@@H](Cc1ccc(O)cc1)C(=O)O [Tyrosine] | interaction | 
sensed by the membrane-proximal module | O=C(O)C(=O)O [Oxalic acid] |  | 

Continued, compound first:

Structure (SMILES) | McpA-LBD module on which chemotaxis relies [1] | interaction with McpA-LBD observed (McpA-LBD (A36-L277) [5]; BLI) | also measured
N[C@@H](CCC(=O)O)C(=O)O [Glutamic acid] | sensed by the membrane-proximal module |  | 
N[C@@H](CO)C(=O)O [Serine] |  |  | binding to McpA-LBD (McpA-LBD (A36-L277) [2]): binding for all ligands, except for serine and fucose
O=C[C@H](O)[C@@H](O)[C@@H](O)[C@H](O)CO [Galactose] |  |  | direct binding to McpA-LBD (McpA-LBD [3]): no direct binding
O=C(O)CC(O)(CC(=O)O)C(=O)O [Citric acid] | sensed by the membrane-proximal module |  | direct binding to McpA-LBD (McpA-LBD [4]): direct binding
O=C(O)CC(O)C(=O)O (stereo not shown) [Malic acid] | sensed by the membrane-proximal module |  | 
N[C@@H](CC(=O)O)C(=O)O [Aspartic acid] | sensed by the membrane-proximal module |  | direct binding to McpA-LBD (McpA-LBD [4]): direct binding
OC[C@@H](O)[C@@H](O)[C@@H](O)CO [Ribitol] |  | interaction; also recorded: directly bound | Kd (McpA-LBD (A36-L277) [5]): 4.36 µM
C[C@H](O)[C@@H](O)[C@@H](O)[C@H](O)C=O [Fucose] |  | interaction; also recorded: directly bound | binding to McpA-LBD (McpA-LBD (A36-L277) [2]): binding for all ligands, except for serine and fucose
OC[C@H]1OC(O)[C@@H](O)[C@@H](O)[C@@H]1O (stereo partly shown) [Mannose] |  | interaction | 
O=C[C@H](O)[C@H](O)[C@H](O)CO [Ribose] |  | interaction; also recorded: directly bound | Kd (McpA-LBD (A36-L277) [5]; BLI, McpA-LBD (A36-L277), 25 °C, 1:1 binding model): 1.94 µM
